Results published in ChEMBL document CHEMBL3297702, “Improving photodynamic inactivation of bacteria in dentistry: highly effective and fast killing of oral key pathogens with novel tooth-colored type-II photosensitizers” (J Med Chem, 2014).

Key:
Leishmania donovani = assay: Leishmanicidal activity against promastigote stage of Leishmania donovani MHOM/SD/00/1S-2D after 2 hrs by MTT assay; assay type: functional, organism-based
Leishmania infantum = assay: Leishmanicidal activity against amastigote stage of Leishmania infantum MCAN/ES/89/IPZ229/1/89 after 2 hrs by MTT assay; assay type: functional, organism-based; conditions: MCAN/ES/89/IPZ229/1/89, 2 h
[1] = Induction of singlet oxygen generation measured over 20 mins by luminescence assay; assay type: physicochemical
[2] = Photobleaching of the compound irradiated with laser energy at 405 nm for 5 mins; assay type: physicochemical; set-up: dose or concentration left out as unconfirmed
Enterococcus faecalis [3] = assay: Toxicity in Enterococcus faecalis ATCC 29212 assessed as reduction of log10 CFU at 1 to 250 uM incubated for 10 secs under dark condition measured after 24 hrs by agar plating method; assay type: organism-based; conditions: in vivo
Method in brief: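 Dark controls. Overnight BHI cultures (EF, SM, AN aerobic; AA anaerobic; 37 °C) were washed into PBS at 10^7–10^8 cells/mL. They were mixed 1:1 with photosensitizer at final 0–250 µM and incubated 10 s, 7.5 min or 15 min, then kept in the dark for 20, 40 or 120 s. Tenfold dilutions were plated: EF on Mueller-Hinton agar, aerobic 24 h; SM on BHI agar, aerobic 48 h; AN on blood agar, aerobic 48 h; AA on BHI agar, anaerobic 48 h; all at 37 °C. CFU were compared with untreated controls; medians of three independent experiments in triplicate.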

[4] = Octanol-water partition coefficient, log P of the compound at 1 x 10^-4 mol at room temperature after 10 mins by UV/vis spectroscopic analysis; assay type: physicochemical
Enterococcus faecalis [5] = assay: Photodynamic inactivation of Enterococcus faecalis ATCC 29212 assessed as reduction of log10 CFU at 1 uM incubated prior to irradiation with 25 j/cm'2 for 20 secs measured after 24 hrs by agar plating method (reference value: <1 no unit); assay type: functional
Method in brief: (§1)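 E. faecalis ATCC 29212, aerobic overnight BHI culture at 37 °C, was harvested at stationary phase and suspended in PBS at 10^7–10^8 bacteria/mL. It was mixed 1:1 with PS to 0–250 µM final, held 10 s, then illuminated (1260 ± 50 mW/cm2) or kept dark. Dilutions were plated on Mueller-Hinton agar, aerobic 37 °C 24 h, CFU counted. Medians of three independent triplicate experiments, referred to untreated controls.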

Enterococcus faecalis [6] = assay: Photodynamic inactivation of Enterococcus faecalis ATCC 29212 assessed as reduction of log10 CFU at 1 uM incubated prior to irradiation with 150 j/cm'2 for 120 secs measured after 24 hrs by agar plating method (reference value: <1 no unit); assay type: functional; method in brief: as §1
Enterococcus faecalis [7] = assay: Photodynamic inactivation of Enterococcus faecalis ATCC 29212 assessed as reduction of log10 CFU at 1 uM incubated prior to irradiation with 50 j/cm'2 for 40 secs measured after 24 hrs by agar plating method (reference value: <1 no unit); assay type: functional; method in brief: as §1
Enterococcus faecalis [8] = assay: Photodynamic inactivation of Enterococcus faecalis ATCC 29212 assessed as reduction of log10 CFU at 5 uM incubated prior to irradiation with 25 j/cm'2 for 20 secs measured after 24 hrs by agar plating method (reference value: <1 no unit); assay type: functional; method in brief: as §1
Enterococcus faecalis [9] = assay: Photodynamic inactivation of Enterococcus faecalis ATCC 29212 assessed as reduction of log10 CFU at 5 uM incubated prior to irradiation with 50 j/cm'2 for 40 secs measured after 24 hrs by agar plating method (reference value: <1 no unit); assay type: functional; method in brief: as §1
Enterococcus faecalis [10] = assay: Photodynamic inactivation of Enterococcus faecalis ATCC 29212 assessed as reduction of log10 CFU at 5 uM incubated prior to irradiation with 150 j/cm'2 for 120 secs measured after 24 hrs by agar plating method (reference value: <1 no unit); assay type: functional; method in brief: as §1
Enterococcus faecalis [11] = assay: Photodynamic inactivation of Enterococcus faecalis ATCC 29212 assessed as reduction of log10 CFU at 10 uM incubated prior to irradiation with 25 j/cm'2 for 20 secs measured after 24 hrs by agar plating method (reference value: <1 no unit); assay type: functional; method in brief: as §1
Enterococcus faecalis [12] = assay: Photodynamic inactivation of Enterococcus faecalis ATCC 29212 assessed as reduction of log10 CFU at 10 uM incubated prior to irradiation with 50 j/cm'2 for 40 secs measured after 24 hrs by agar plating method (reference value: <1 no unit); assay type: functional; method in brief: as §1
Enterococcus faecalis [13] = assay: Photodynamic inactivation of Enterococcus faecalis ATCC 29212 assessed as reduction of log10 CFU at 10 uM incubated prior to irradiation with 150 j/cm'2 for 120 secs measured after 24 hrs by agar plating method (reference value: <1 no unit); assay type: functional; method in brief: as §1
Enterococcus faecalis [14] = assay: Photodynamic inactivation of Enterococcus faecalis ATCC 29212 assessed as reduction of log10 CFU at 100 uM incubated prior to irradiation with 25 j/cm'2 for 20 secs measured after 24 hrs by agar plating method (reference value: <1 no unit); assay type: functional; method in brief: as §1
Enterococcus faecalis [15] = assay: Photodynamic inactivation of Enterococcus faecalis ATCC 29212 assessed as reduction of log10 CFU at 100 uM incubated prior to irradiation with 50 j/cm'2 for 40 secs measured after 24 hrs by agar plating method (reference value: <1 no unit); assay type: functional; method in brief: as §1
Enterococcus faecalis [16] = assay: Photodynamic inactivation of Enterococcus faecalis ATCC 29212 assessed as reduction of log10 CFU at 100 uM incubated prior to irradiation with 150 j/cm'2 for 120 secs measured after 24 hrs by agar plating method (reference value: <1 no unit); assay type: functional; method in brief: as §1

O=C1C(O)=Cc2cccc3ccc(-c4ccccc4)c1c23
EC50 (Leishmania donovani): < 60 mg/L
EC50 (Leishmania infantum): < 60 mg/L
Activity [1]: Active
Stability [2]: Unstable

CCCC[N+](C)(C)CC1=Cc2cccc3cccc(c23)C1=O.[Cl-]
Activity (Enterococcus faecalis [3]): Non-toxic
Activity [1]: Active
Stability [2]: Unstable
logP at 10 min [4]: -0.8
log10cfu (Enterococcus faecalis [5]): <1
log10cfu (Enterococcus faecalis [6]): <3
log10cfu (Enterococcus faecalis [7]): <1
log10cfu (Enterococcus faecalis [8]): <1
log10cfu (Enterococcus faecalis [9]): <3
log10cfu (Enterococcus faecalis [10]): 3
log10cfu (Enterococcus faecalis [11]): <3
log10cfu (Enterococcus faecalis [12]): <3
log10cfu (Enterococcus faecalis [13]): >6
log10cfu (Enterococcus faecalis [14]): >6
log10cfu (Enterococcus faecalis [15]): >6
log10cfu (Enterococcus faecalis [16]): >6

CC(c1ccccc1)[N+](C)(C)CC1=Cc2cccc3cccc(c23)C1=O.[Cl-] (stereo unspecified)
Activity (Enterococcus faecalis [3]): Non-toxic
Activity [1]: Active
Stability [2]: Unstable
logP at 10 min [4]: -0.1
log10cfu (Enterococcus faecalis [5]): <1
log10cfu (Enterococcus faecalis [6]): <3
log10cfu (Enterococcus faecalis [7]): <1
log10cfu (Enterococcus faecalis [8]): <3
log10cfu (Enterococcus faecalis [9]): <3
log10cfu (Enterococcus faecalis [10]): >6
log10cfu (Enterococcus faecalis [11]): <3
log10cfu (Enterococcus faecalis [12]): <3
log10cfu (Enterococcus faecalis [13]): >6
log10cfu (Enterococcus faecalis [14]): >6
log10cfu (Enterococcus faecalis [15]): >6
log10cfu (Enterococcus faecalis [16]): >6

O=C1C(CCl)=Cc2cccc3cccc1c23
logP at 10 min [4]: 1.3

COC1=Cc2cccc3ccc(-c4ccccc4)c(c23)C1=O
EC50 (Leishmania donovani): < 60 mg/L
EC50 (Leishmania infantum): < 60 mg/L
Activity [1]: Active
Stability [2]: Unstable
